In ChEMBL document CHEMBL2176947, “Discovery of the First Potent Inhibitors of Mutant IDH1 That Lower Tumor 2-HG in Vivo” (ACS Med Chem Lett, 2012):
The source made the active and inactive calls. The calls are words filed in the database; no cut-off is given here.

Tests used:
HT-1080 = experiment: Growth inhibition of human HT1080 cells after 72 hrs by CellTiter-Glo assay; format: functional; conditions: HT-1080, 72 h
Outline: (§1)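 Cells exposed to compound for 72 h, run within the same experiment as the 2-HG assay; total cellular ATP measured; concentration giving 50% growth inhibition (GI50) determined.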

[1] = target: T1, Isocitrate dehydrogenase [NADP] cytoplasmic (Homo sapiens, UniProt O75874, R132C); experiment: Inhibition of IDH1 R132C mutant endogenously expressing human HT1080 cells assessed as inhibition of 2-hydroxyglutarate production after 48 hrs by LC/MS analysis
T1 sequence (O75874 2-414 R132C limits assumed): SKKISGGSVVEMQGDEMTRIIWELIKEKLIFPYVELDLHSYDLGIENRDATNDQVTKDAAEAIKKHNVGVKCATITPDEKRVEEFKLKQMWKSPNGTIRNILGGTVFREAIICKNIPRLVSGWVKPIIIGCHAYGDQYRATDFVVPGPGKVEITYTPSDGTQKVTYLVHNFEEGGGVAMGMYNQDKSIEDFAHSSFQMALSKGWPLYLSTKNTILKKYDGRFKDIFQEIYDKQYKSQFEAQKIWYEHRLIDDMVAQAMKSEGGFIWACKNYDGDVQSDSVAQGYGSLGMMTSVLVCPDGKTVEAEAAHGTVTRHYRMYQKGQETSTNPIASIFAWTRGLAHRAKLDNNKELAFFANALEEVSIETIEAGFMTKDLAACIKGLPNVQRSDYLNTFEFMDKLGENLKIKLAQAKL

[2] = Growth inhibition of human U87 cells after 72 hrs by CellTiter-Glo assay; format: functional, U-87MG ATCC; conditions: U-87 MG; outline: as §1
[3] = target: T2, Isocitrate dehydrogenase [NADP] cytoplasmic (Homo sapiens, UniProt O75874, R132H); experiment: Inhibition of IDH1 R132H mutant expressed in human U87 cells assessed as inhibition of 2-hydroxyglutarate production after 48 hrs by LC/MS analysis; format: cell-based, U-87MG ATCC
T2 sequence (O75874 2-414 R132H limits assumed): as the sequence (O75874 2-414 R132C limits assumed) above, with C131H counted along it

[4] = test system: Isocitrate dehydrogenase [NADP] cytoplasmic (Homo sapiens), O75874 [R132H]; experiment: Reversible inhibition of IDH1 R132H mutant using alpha-ketoglutarate as substrate by stopped-flow spectrophotometric analysis
Isocitrate dehydrogenase [NADP] cytoplasmic (Homo sapiens), O75874 [R132H], sequence (O75874 whole entry R132H): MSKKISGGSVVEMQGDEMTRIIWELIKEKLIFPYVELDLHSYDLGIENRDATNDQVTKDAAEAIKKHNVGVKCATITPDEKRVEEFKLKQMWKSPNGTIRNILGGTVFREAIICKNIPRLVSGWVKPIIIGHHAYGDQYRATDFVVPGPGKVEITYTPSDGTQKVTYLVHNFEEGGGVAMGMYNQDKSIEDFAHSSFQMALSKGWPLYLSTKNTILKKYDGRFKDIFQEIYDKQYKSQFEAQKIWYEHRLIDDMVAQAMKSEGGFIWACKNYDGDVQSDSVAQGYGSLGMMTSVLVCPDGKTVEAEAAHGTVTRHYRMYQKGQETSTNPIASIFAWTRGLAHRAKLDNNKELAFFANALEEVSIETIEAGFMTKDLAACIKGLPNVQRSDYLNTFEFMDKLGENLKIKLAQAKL

[5] = test system: Isocitrate dehydrogenase [NADP] cytoplasmic (Homo sapiens), O75874 [R132H]; experiment: Competitive inhibition of IDH1 R132H mutant using alpha-ketoglutarate as substrate by stopped-flow spectrophotometric analysis
[6] = target: T3, Isocitrate dehydrogenase [NADP] cytoplasmic (Homo sapiens, UniProt O75874); experiment: Inhibition of wild type IDH1 using DL-isocitrate as substrate by resazurin-based fluorimetric analysis
T3 sequence (O75874 whole entry): as the sequence (O75874 whole entry R132H) above, with H132R counted along it

[7] = target: T2, Isocitrate dehydrogenase [NADP] cytoplasmic; experiment: Inhibition of IDH1 R132H mutant using alpha-ketoglutarate as substrate after 60 mins by resazurin-based fluorimetric analysis
[8] = test system: Isocitrate dehydrogenase [NADP] cytoplasmic (Homo sapiens), O75874 [R132H]; experiment: Uncompetitive inhibition of IDH1 R132H mutant using NADPH as substrate by stopped-flow spectrophotometric analysis
[9] = target: T3, Isocitrate dehydrogenase [NADP] cytoplasmic; experiment: Inhibition of wild type IDH1 using DL-isocitrate as substrate by resazurin-based fluorimetric analysis relative to control
[10] = target: T1, Isocitrate dehydrogenase [NADP] cytoplasmic; experiment: Inhibition of IDH1 R132C mutant using alpha-ketoglutarate as substrate after 60 mins by resazurin-based fluorimetric analysis
[11] = Hepatic extraction ratio in rat liver microsomes; format: ADME, Microsome; conditions: read-out: ERH
Outline: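 Compound incubated with rat liver microsomes in vitro. Turnover in the incubation was used to estimate the hepatic extraction ratio. Human microsomes were run alongside.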

[12] = Plasma protein binding in mouse by equilibrium dialysis method; format: ADME, cell-free; conditions: read-out: PPB (converted)
Outline: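 Mouse plasma protein binding measured by equilibrium dialysis.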

[13] = Fraction unbound in CD1 nude mouse plasma xenografted with human U87 cells expressing IDH1 R132H mutant at 150 mg/kg, ip administered BID for 1 day; format: ADME, organism-based, U-87MG ATCC; set-up: dose 150 mg/kg, route intraperitoneal
[14] = AUC (0 to 24 hrs) in mouse at 50 mg/kg, ip; format: ADME, organism-based; set-up: time < 24 hr, dose 50 mg/kg, route intraperitoneal; conditions: plasma
Outline: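 Mouse given a single IP dose of 50 mg/kg; plasma exposure expressed as AUC0−24h.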

Mus musculus [15] = experiment: Inhibition of IDH1 R132H mutant in human U87 cells xenografted in CD1 nude mouse assessed as inhibition of 2-hydroxyglutarate production at 150 mg/kg, ip administered as single dose by LC/MS analysis relative to vehicle-treated control; format: functional, U-87MG ATCC; conditions: route intraperitoneal
Outline: (§2)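 Female nude mice bearing U87 R132H tumor xenografts dosed IP at 150 mg/kg in 0.5% MC/0.2% Tween 80, one dose or three BID doses; blood and tumor sampled at several time points; tumor 2-HG quantified by LC/MS/MS against vehicle-dosed animals.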

Mus musculus [16] = experiment: Inhibition of IDH1 R132H mutant in human U87 cells xenografted in CD1 nude mouse assessed as inhibition of 2-hydroxyglutarate production at 150 mg/kg, ip administered BID by LC/MS analysis relative to vehicle-treated control; format: functional, U-87MG ATCC; conditions: route intraperitoneal; outline: as §2

With `Cc1ccccc1C(C(=O)NC1CCCC1)N(C(=O)Cc1cccs1)c1cccc(F)c1` (configuration not stated) the GI50 (HT-1080) was over 20000 nM, the IC50 [1] was 390 nM and the GI50 [2] was over 20000 nM. The IC50 [3] was 580 nM, the inhibition [4] was “Active” and the inhibition [5] was “Active”. The IC50 [6] was 7700 nM, the IC50 [7] was 90 nM and the inhibition [8] was “Active”. It also gave an Imax [9] of 32% and an IC50 [10] of 50 nM.

For `O=C(NC1CCCCC1)C(c1ccccc1)N(C(=O)Cc1cccs1)c1cccc(F)c1` (configuration not stated), the IC50 [7] was 80 nM.

With `O=C(NC1CCCCC1)[C@H](c1ccccc1)N(C(=O)Cc1cccs1)c1cccc(F)c1` the IC50 [7] was 60 nM.

`O=C(NC1CCCCC1)[C@@H](c1ccccc1)N(C(=O)Cc1cccs1)c1cccc(F)c1` showed an IC50 [7] of over 11000 nM.

`Cc1ccccc1C(C(=O)NC1CCCCC1)N(C(=O)CNC1CCCCC1)c1cccc(F)c1` (racemic) gave an IC50 [7] of 1270 nM.

Molecule `Cc1ccccc1C(C(=O)NC1CCCCC1)N(C(=O)CNc1ccccc1)c1cccc(F)c1` (racemic) has an IC50 [7] of 60 nM.

Work on `Cc1ccccc1C(C(=O)NC1CCCCC1)N(C(=O)CN(C)c1ccccc1)c1cccc(F)c1` (racemic) yielded an IC50 [7] of 50 nM.

With `Cc1ccccc1C(C(=O)NC1CCCCC1)N(C(=O)CN1CCCC1)c1cccc(F)c1` (racemic) the IC50 [7] was 1630 nM.

Work on `Cc1ccccc1C(C(=O)NC1CCCCC1)N(C(=O)CN1CCOCC1)c1cccc(F)c1` (racemic) yielded an IC50 [7] of 240 nM.

For `Cc1ccccc1C(C(=O)NC1CCCCC1)N(C(=O)CN1CCNCC1)c1cccc(F)c1` (racemic), the IC50 [7] was 5640 nM.

`Cc1ccccc1C(C(=O)NC1CCCCC1)N(C(=O)CN1CCc2ccccc21)c1cccc(F)c1` (racemic) gave an IC50 [7] of 140 nM.

With `Cc1ccccc1C(C(=O)NC1CCCCC1)N(C(=O)Cn1cccn1)c1cccc(F)c1` (racemic) the IC50 [7] was 420 nM.

With `Cc1ccccc1C(C(=O)NC1CCCCC1)N(C(=O)Cn1cncn1)c1cccc(F)c1` (racemic) the IC50 [7] was 140 nM.

With `Cc1ccccc1C(C(=O)NC1CCCCC1)N(C(=O)Cn1ccnc1C)c1cccc(F)c1` (racemic) the GI50 (HT-1080) was over 20000 nM, the IC50 [1] was 480 nM and the hepatic extraction ratio [11] was 0.85. For the same molecule, the GI50 [2] was over 20000 nM, the fraction unbound [12] was 0.043 and the fraction unbound at 24 h [13] was 0.043. For the same molecule, the IC50 [6] was over 100000 nM, the IC50 [7] was 70 nM and the AUC(0-t) at 24 h [14] was 20800 ng·h/mL. The Imax (Mus musculus [15]) was 69%, the Imax (Mus musculus [16]) was 89.4% and the IC50 [10] was 160 nM.

Work on `Cc1ccccc1C(C(=O)NC1CCCCC1)N(C(=O)Cn1c(C)nc2ccccc21)c1cccc(F)c1` (racemic) yielded a GI50 (HT-1080) of over 20000 nM, an IC50 [1] of 110 nM and a GI50 [2] of over 20000 nM. The IC50 [3] was 240 nM, the IC50 [6] was over 100000 nM and the IC50 [7] was 80 nM. It also gave an IC50 [10] of 40 nM.

Work on `Cc1ccccc1C(C(=O)NC1CCCCC1)N(C(=O)Cn1ccc2ccccc21)c1cccc(F)c1` (racemic) yielded a GI50 (HT-1080) of over 20000 nM, an IC50 [1] of 170 nM and a GI50 [2] of over 20000 nM. The IC50 [3] was 370 nM, the IC50 [6] was over 100000 nM and the IC50 [7] was 70 nM. For the same molecule, the IC50 [10] was 40 nM.

For `Cc1ccccc1C(C(=O)NC1CCCCC1)N(C(=O)Cc1cccs1)c1cccc(F)c1` (racemic), the GI50 (HT-1080) was over 20000 nM, the IC50 [1] was 150 nM and the GI50 [2] was over 20000 nM. For the same molecule, the IC50 [3] was 190 nM, the IC50 [6] was 2900 nM and the IC50 [7] was 50 nM. The Imax [9] was 22% and the IC50 [10] was 30 nM.

For `Cc1ccccc1C(C(=O)NC1CCC1)N(C(=O)Cc1cccs1)c1cccc(F)c1` (racemic), the IC50 [7] was 290 nM.

Molecule `Cc1ccccc1C(C(=O)NC(C)(C)C)N(C(=O)Cc1cccs1)c1cccc(F)c1` (racemic) has an IC50 [7] of 860 nM.

`Cc1ccccc1C(C(=O)NC1CC1)N(C(=O)Cc1cccs1)c1cccc(F)c1` (racemic) gave an IC50 [7] of 2880 nM.

In the case of `Cc1ccccc1NC(=O)C(c1ccccc1C)N(C(=O)Cc1cccs1)c1cccc(F)c1` (racemic), the IC50 [7] is reported as 570 nM.

With `Cc1ccccc1C(C(=O)NCc1ccccc1)N(C(=O)Cc1cccs1)c1cccc(F)c1` (racemic) the IC50 [7] was 1800 nM.

`Cc1ccccc1C(C(=O)NC1CCOCC1)N(C(=O)Cc1cccs1)c1cccc(F)c1` (racemic) gave an IC50 [7] of 640 nM.

In the case of `Cc1ccccc1C(C(=O)NC1CCNCC1)N(C(=O)Cc1cccs1)c1cccc(F)c1` (racemic), the IC50 [7] is reported as 53100 nM.

In the case of `Cc1ccccc1C(C(=O)NC1CCCCC1)N(C(=O)Cc1cscn1)c1cccc(F)c1` (racemic), the GI50 (HT-1080) is reported as over 20000 nM, the IC50 [1] is reported as 220 nM and the GI50 [2] is reported as over 20000 nM. For the same molecule, the IC50 [3] was 290 nM, the IC50 [6] was 19700 nM and the IC50 [7] was 100 nM. It also gave an Imax [9] of 32% and an IC50 [10] of 60 nM.

For `Cc1ccccc1C(C(=O)NC1CCCCC1)N(C(=O)Cc1ccncc1)c1cccc(F)c1` (racemic), the GI50 (HT-1080) was over 20000 nM, the IC50 [1] was 260 nM and the GI50 [2] was over 20000 nM. It also gave an IC50 [3] of 210 nM, an IC50 [6] of 19300 nM and an IC50 [7] of 50 nM. For the same molecule, the Imax [9] was 34% and the IC50 [10] was 50 nM.

In the case of `Cc1ccccc1C(C(=O)NC1CCCCC1)N(C(=O)Cc1c[nH]c2ccccc12)c1cccc(F)c1` (racemic), the GI50 (HT-1080) is reported as over 3000 nM, the IC50 [1] is reported as 90 nM and the GI50 [2] is reported as over 20000 nM. For the same molecule, the IC50 [3] was 360 nM, the IC50 [6] was 6300 nM and the IC50 [7] was 60 nM. The Imax [9] was 39% and the IC50 [10] was 30 nM.

For `Cc1ccccc1C(C(=O)NC1CCCCC1)N(C(=O)Cc1cncnc1)c1cccc(F)c1` (racemic), the IC50 [7] was 1100 nM.

Molecule `Cc1ccccc1C(C(=O)NC1CCCCC1)N(C(=O)CCl)c1cccc(F)c1` (racemic) has an IC50 [7] of 900 nM.

For `Cc1ccccc1C(C(=O)NC1CCCCC1)N(C(=O)CN)c1cccc(F)c1` (racemic), the IC50 [7] was 7800 nM.

`Cc1ccccc1C(C(=O)NC1CCCCC1)N(C(=O)CNC1CC1)c1cccc(F)c1` (racemic) gave an IC50 [7] of 190 nM.

In the case of `Cc1ccccc1C(C(=O)NC1CCCCC1)N(C(=O)CNC1CCCC1)c1cccc(F)c1` (racemic), the IC50 [7] is reported as 450 nM.

Molecule `CC(C(=O)NC1CCCCC1)(c1ccccc1)N(C(=O)Cc1cccs1)c1cccc(F)c1` (racemic) has an IC50 [7] of 1400 nM.

For `CN(C(=O)C(c1ccccc1)N(C(=O)Cc1cccs1)c1cccc(F)c1)C1CCCCC1` (racemic), the IC50 [7] was 3600 nM.

Work on `Cc1ccccc1C(CNC1CCCCC1)N(C(=O)Cc1cccs1)c1cccc(F)c1` (racemic) yielded an IC50 [7] of over 100000 nM.

With `Cc1ccccc1C(C(=O)NC1CCCCC1)N(CCc1cccs1)c1cccc(F)c1` (racemic) the IC50 [7] was over 100000 nM.
